Assay outcomes: PubChem BioAssay, several laboratories
In the library only some 5.7% were active in any assay of this set; here they are far more common.
SKKanGAS inh – S. pyogenes SKKanGAS growth inhibitors in kanamycin, primary screen, streptokinase expression inhibitor project, SKKanGAS strain, BacTiter-Glo luminescence | 6 h | inhibition, % at 7.5 µM | 1.3% of 300,000 active;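 active means mean replicate score, as percent of positive control median, at least 50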;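 further: strain carries kanamycin resistance gene driven by streptokinase promoter and grows in 40 µg/ml kanamycin; loss of luminescence reflects streptokinase promoter inhibition or plain growth inhibition; 0% = median of DMSO wells and 100% = positive control at its reference dose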
CSC inhib – cancer stem cell viability inhibitors, primary screen, luminescence; 1.1% of 300,000 active; cancer stem cell-like cells viability; inhibition, % at 7.5 µM; in the data active means inhibition above about 75%; tested in HMLE shEcad cells
Beta apoptosis – inhibitors of cytokine-induced beta cell apoptosis, primary screen, luminescence. INS-1E cytokine-induced death, ATP luminescence, 48 h; percent of positive-control rescue, neutral wells zero. protection from apoptosis, % (concentration not given with the values). 0.8% of 300,000 active;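 active means Every replicate reaches about 75%, or at least half do and their mean reaches it too, limit read from the data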;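 further: 0% = cytokine-treated negative control wells and 100% = positive control rescue; higher means more ATP so stronger rescue from cytokine killing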
Mdm2-MdmX inh – inhibitors of human Mdm2-MdmX association, primary screen, cell-based, luminescence, split luciferase, SaOS-2, uHTS | Protein Mdm4 (Homo sapiens) + E3 ubiquitin-protein ligase Mdm2 (Homo sapiens), … | SaOS-2 split-luciferase Mdm2/MdmX complementation | inhibition, % at 8 µM | 3% of 330,000 active;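 active means inhibition of at least 50% at 8 µM in the primary screen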
T cruzi repl – inhibitors of intracellular T. cruzi growth, primary screen, luminescence, NIH3T3 host cells | T. cruzi beta-gal in NIH3T3, 90 h | inhibition, % (no concentration beside the values) | 1.4% of 300,000 active;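 active means mean inhibition across valid replicates above about 55%, limit read from the data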;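 further: signal also drops with host cell toxicity which is not excluded here; 0% = plate median of DMSO wells and 100% = zero luminescence signal; higher percent means less beta-gal luminescence so fewer parasites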
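Read-out: Parasite load inhibition, % | Test system: Mouse NIH/3T3 fibroblasts infected with β-gal-expressing T. cruzi Tulahuen C4 | Amount: 5,000 cells/well | Medium: DMEM, 2% fetal bovine serum | Signal: GalScreen β-gal luminescence, detergent lysis, 60 min | Timing: 3 h attach, ≥90 h co-culture | Also added: Tulahuen C4 trypomastigotes, 5000/well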
Calb FLC – C. albicans growth inhibition with fluconazole, primary screen, CaCi-2 strain, Alamar Blue fluorescence; C. albicans CaCi-2 (fluconazole-resistant clinical isolate) + fluconazole, 48 h; growth inhibition, % (no concentration beside the values); 0.57% of 300,000 active;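 active means growth inhibition above about 58% in most replicates, limit read from the data, passing the limit was not always enough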;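 further: all wells also contain fluconazole at 8 µg/ml as a sub-toxic cotreatment; 0% = median of DMSO wells and 100% = median of geldanamycin control wells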
Mdm2 MdmX conf – Mdm2-MdmX complex disruptors, retested hits, confirmation, luminescence, single concentration; Mdm2-MdmX binding, luminescent assay; inhibition, % at 8 µM; shares compounds with Mdm2-MdmX inh; 55% of 10,000 active; in the data active means inhibition above about 40%
Full FLuc ctr – full-length luciferase signal inhibition, confirmation, counter-screen for Mdm2/MdmX interaction inhibitor project, cell-based, single concentration, SaOS-2; inhibition, % at 8 µM; 77% of 6,200 active; shares compounds with Mdm2-MdmX inh; SaOS-2 full-length luciferase counterscreen, luminescence;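 active means mean inhibition at 8 µM reaching about 37%, which flags the compound as non-specific, limit read from the data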;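 further: p53-null SaOS-2 cells with luciferase driven by a doxycycline-inducible promoter; compound on cells about two nights before reading with doxycycline added after day one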
Numbers without * were called inactive.

For COc1ccc(/C=N/N2CCN(Cc3ccccc3)CC2)cc1 the results were SKKanGAS inh -0.2, CSC inhib -11.1, Beta apoptosis inconclusive, Mdm2-MdmX inh 0.8, T cruzi repl 9.4 and Calb FLC -3.4.
`CC(NC(=O)c1cccc(Cl)c1)C1CC2CCC1C2` (stereo not drawn) gave SKKanGAS inh 3.0, CSC inhib 5.3, Beta apoptosis 2.7, Mdm2-MdmX inh -1.0, T cruzi repl 12.3 and Calb FLC 7.5.
`Cc1ccc(OCC(COCc2ccccc2)NC(C)C)cc1` (stereo not drawn) gave SKKanGAS inh 4.1, CSC inhib -0.2, Beta apoptosis -4.2, Mdm2-MdmX inh 8.1, T cruzi repl 11.8 and Calb FLC -0.1.
`CN(C)/N=C/C=C1\CCC/C(=C\c2ccc(F)c(F)c2)C1=O` gave SKKanGAS inh -12.3, CSC inhib 84.9*, Beta apoptosis 18.8, Mdm2-MdmX inh 77.1*, T cruzi repl -21.1, Calb FLC 13.0, Mdm2 MdmX conf 27.9 and Full FLuc ctr 44.4*.
`O=C(O)c1cc(N/N=C/c2ccc3c(c2)OCCO3)ccc1Cl` gave CSC inhib -12.4 and Beta apoptosis 3.7.
`COc1ccc(NC2CCCN(C(=O)c3cc(C)nc4cc(F)ccc34)C2)cc1` (stereo not drawn) gave SKKanGAS inh -4.3, CSC inhib -6.1, Beta apoptosis -0.8, Mdm2-MdmX inh 2.9, T cruzi repl 17.7 and Calb FLC 12.1.
Screening CC(=O)Nc1ccc(NC(=O)COC(=O)c2c(-c3ccccc3)noc2C)cc1 returned Beta apoptosis 1.2 and Mdm2-MdmX inh 7.7.
Screening Cc1cccc(NS(=O)(=O)c2cc(NC(=O)CC(=O)c3ccc([N+](=O)[O-])cc3)ccc2C)c1 returned SKKanGAS inh 2.0, T cruzi repl 44.5 and Calb FLC 23.5.
Screening Cc1cc2ccccn2c1C(=O)c1ccc(NN)c([N+](=O)[O-])c1 returned SKKanGAS inh 24.6, CSC inhib -7.7, Beta apoptosis -5.2, Mdm2-MdmX inh 61.7*, T cruzi repl 27.6, Calb FLC -4.2 and Mdm2 MdmX conf 28.1.
Cn1cccc1-c1cc(C(=O)N/N=C/c2cc(Br)ccc2O)[nH]n1 was read as SKKanGAS inh 89.6*, Beta apoptosis 20.6, Mdm2-MdmX inh 74.3*, T cruzi repl 9.3, Calb FLC 33.2, Mdm2 MdmX conf 78.0* and Full FLuc ctr 25.9.
`COc1cc(OC)c2c(-c3cccc(-c4ccc(F)c(Cl)c4)c3)cc(=O)oc2c1` gave Mdm2-MdmX inh 71.6*, Mdm2 MdmX conf 61.2* and Full FLuc ctr 42.7*.
For O=C1c2ccccc2NC(c2ccc(-c3ccc(C(F)(F)F)cc3)o2)N1O (stereo not drawn) the results were Beta apoptosis 70.8, Mdm2-MdmX inh 67.3*, Mdm2 MdmX conf 48.6* and Full FLuc ctr 41.8*.
For O=C(NCc1cccc(Cl)c1)c1cc(COc2ccc3ncccc3c2)on1 the results were SKKanGAS inh 2.7, CSC inhib 26.5, Beta apoptosis 65.9, Mdm2-MdmX inh 20.2, T cruzi repl -43.5 and Calb FLC inconclusive.
